Compound activity from PubChem.
MT1-MMP act inh: blockers of MT1-MMP proenzyme processing, primary screen, HT1080 RFP-PRO-GFP cells, GFP/RFP fluorescence; GFP/RFP ratio change, % at 20 µM; 0.061% of 360,000 active; GFP/RFP ratio fluorescence, overnight; percent of plate control window, DMSO zero;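 active means GFP/RFP ratio change of at least 30% with cell ATP level not reduced by more than half and red fluorescence within 50% of control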
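Compound: 20 µM single dose, 1% DMSO / System: HT1080 RFP-PRO-GFP cells / Controls: DMSO and RFP-L50D-GFP cell wells / Read-out basis: GFP/RFP fluorescence ratio / Schedule: overnight compound exposure at 37 °C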
MPTP inh: mitochondrial permeability transition pore inhibitors, primary screen, biochemical, isolated mouse mitochondria, absorbance | Ca2+ swelling absorbance, 30 min | inhibition, % at 10 µM | 1.4% of 360,000 active | AID 602449, 2012;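 active means inhibition of 50% or more, scaled per plate between neutral and stimulator controls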;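 further: 0% = DMSO wells given calcium and 100% = 1 mM EGTA wells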
SKN-1 inh: suppressors of acrylamide-induced Pgst-4::GFP reporter in worms, primary screen, SKN-1 inhibitor project, whole organism, uHTS, GFP/RFP fluorescence ratio, strain VP596. C. elegans VP596 Pgst-4::GFP/RFP ratio, 24 h. 0.49% of 360,000 active. inhibition, % at 21.8 µM. AID 624304, 2012;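 active means interference check ratio from 0.5 to 1.5 plus GFP to RFP signal ratio inhibition reaching or exceeding a fixed threshold, cut at about 30% in these data, passing the limit was not always enough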
ADAM10 inh: human ADAM10 inhibitors, primary screen, biochemical, QFRET, HTS; AID 720582, 2013; inhibition, % at 7 µM; recombinant ADAM10, EDANS/DABCYL FRET peptide cleavage, 3 h; 0.62% of 370,000 active;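 active means inhibition above a per-campaign cutoff equal to the mean of compounds falling between control-based bounds plus 3 SD, cut at about 20% in these data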;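 further: 0% = DMSO wells while the 100% control is not disclosed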
ADAM17 inh: ADAM17 inhibitors, primary screen, biochemical, QFRET | 0.83% of 370,000 active | Disintegrin and metalloproteinase domain-containing protein 17 (Homo sapiens), P78536 | AID 720648, 2013 | recombinant ADAM17, EDANS/DABCYL FRET peptide cleavage | inhibition, % at 6.95 µM;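 active means inhibition above the mean of compounds lying between control limits plus 3 SD, set per campaign, cut at about 8.5% in these data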;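 further: 0% = DMSO-only wells as the low control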
Target sequence (P78536 215-824 limits assumed): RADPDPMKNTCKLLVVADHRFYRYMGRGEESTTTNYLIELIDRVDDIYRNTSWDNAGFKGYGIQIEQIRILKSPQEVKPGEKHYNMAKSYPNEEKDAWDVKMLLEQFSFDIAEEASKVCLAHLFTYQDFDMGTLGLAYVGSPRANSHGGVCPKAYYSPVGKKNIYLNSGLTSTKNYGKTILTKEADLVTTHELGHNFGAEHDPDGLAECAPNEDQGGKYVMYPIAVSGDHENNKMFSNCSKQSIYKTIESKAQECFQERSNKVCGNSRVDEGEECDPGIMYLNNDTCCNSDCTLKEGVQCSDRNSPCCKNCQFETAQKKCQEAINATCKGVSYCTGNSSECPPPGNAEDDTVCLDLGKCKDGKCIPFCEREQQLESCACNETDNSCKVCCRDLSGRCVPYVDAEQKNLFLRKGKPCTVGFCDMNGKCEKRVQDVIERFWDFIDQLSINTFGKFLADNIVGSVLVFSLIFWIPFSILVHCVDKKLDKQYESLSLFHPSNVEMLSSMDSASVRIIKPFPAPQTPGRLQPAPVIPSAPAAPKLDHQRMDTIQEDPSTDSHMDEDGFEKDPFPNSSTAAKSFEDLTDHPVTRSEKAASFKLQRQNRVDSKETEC
GRIN3A LBD mod: binders of NR3A ligand-binding domain, primary screen, biophysical, differential scanning fluorimetry, uHTS; Glutamate receptor ionotropic, NMDA 3A (GRIN3A) ligand-binding domain; NR3A LBD differential scanning fluorimetry, Tm shift; 0% = protein alone, 100% = glycine-bound protein; Tm shift relative to glycine control, % at 25 µM; 2.5% of 340,000 active;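 active means melting temperature shift of at least 10% of the positive control shift, at one fixed dose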
An asterisk follows results filed as active. Rows were chosen to be rich in hits. Some 4.7% of all compounds tested hit in one or more screens of this group.

`O=S(=O)(c1ccccc1)c1nc(-c2cccs2)oc1NCCCn1ccnc1` gave MT1-MMP act inh 0, MPTP inh 4, SKN-1 inh -16, ADAM10 inh -2, ADAM17 inh -4 and GRIN3A LBD mod -4.
O=C(NCCCn1ccnc1)c1cccc(Br)c1 was read as MT1-MMP act inh 4, MPTP inh 1, SKN-1 inh 2, ADAM10 inh 0, ADAM17 inh -3 and GRIN3A LBD mod 1.
O=C(OCc1cn([C@@H]2C[C@H](c3ccccc3)N(Cc3cccs3)C[C@H]2O)nn1)c1ccccc1 was read as MT1-MMP act inh -2, MPTP inh 0, SKN-1 inh 21, ADAM10 inh 4 and ADAM17 inh -1.
Screening COc1ccc(CNC(=O)[C@@H]2CC=C[C@@H]3CCN(C4CCCCC4)C(=O)[C@@H]32)cc1 returned MT1-MMP act inh 0, MPTP inh 1, SKN-1 inh 10, ADAM10 inh 3, ADAM17 inh -1 and GRIN3A LBD mod 0.
`CC(=O)C1=C(NC(=O)c2ccccc2F)C[C@@H]2[C@H]1C2(C)C` gave MT1-MMP act inh 4, MPTP inh -2, SKN-1 inh 11, ADAM10 inh 4, ADAM17 inh -2 and GRIN3A LBD mod 14*.
For CCCCCn1c(NC(=O)c2ccco2)c(S(=O)(=O)c2ccc(C)cc2)c2nc3ccccc3nc21 the results were MT1-MMP act inh -16, MPTP inh 40, SKN-1 inh -1, ADAM10 inh -489, ADAM17 inh -197 and GRIN3A LBD mod 15*.
For COC(=O)c1c(NC(=O)CC2Nc3cc(C)c(C)cc3NC2=O)sc(C)c1C (centres undefined) the results were MT1-MMP act inh -15, MPTP inh -1, SKN-1 inh 7 and GRIN3A LBD mod -8.
`N#CCC(=O)Nc1ccc(C(=O)OCC(=O)Nc2ccccc2Sc2ccccc2)cc1` gave MT1-MMP act inh -3, MPTP inh -1, SKN-1 inh 15, ADAM10 inh 6, ADAM17 inh 7 and GRIN3A LBD mod 16*.
Screening Cc1cccc(C)c1OCC(=O)Nc1ccncc1 returned MT1-MMP act inh 14, MPTP inh -1, SKN-1 inh -3, ADAM10 inh -7, ADAM17 inh -6 and GRIN3A LBD mod 0.
CC[C@H](NC(=O)[C@@H](Cc1ccccc1)NC(=O)[C@H]1O[C@@H](n2ccc(=O)[nH]c2=O)[C@H](O)[C@@H]1O)c1ccccc1 was read as ADAM10 inh 2 and ADAM17 inh -1.
Screening CN(CC(=O)Nc1ccc(Cl)c(C(F)(F)F)c1)C(=O)COc1cccc2cccnc12 returned MT1-MMP act inh 1, MPTP inh 2, SKN-1 inh 13, ADAM10 inh -21 and ADAM17 inh 0.
For CCCCCCC1CC(CC(=O)Nc2ccc([N+](=O)[O-])cc2)C(=O)O1 (centres undefined) the results were MT1-MMP act inh -2, MPTP inh 27, SKN-1 inh 5, ADAM10 inh -1, ADAM17 inh 0 and GRIN3A LBD mod 2.
For CCCC(=O)Nc1ccc(Sc2ccc([N+](=O)[O-])cc2)cc1 the results were MT1-MMP act inh -1, MPTP inh 8, SKN-1 inh 17, ADAM10 inh 17, ADAM17 inh 4 and GRIN3A LBD mod -2.
Screening O=C(Nc1ccccc1Cc1ccccc1)c1oc2ccccc2c1COc1ccccc1 returned MT1-MMP act inh -8, MPTP inh 12, SKN-1 inh -9, ADAM10 inh 5, ADAM17 inh 0 and GRIN3A LBD mod 4.
Screening COc1cc(/C=C/C(=O)O)ccc1O returned MT1-MMP act inh 2, MPTP inh -1, SKN-1 inh -2, ADAM10 inh -28, ADAM17 inh -7 and GRIN3A LBD mod 1.
`O=C(Nc1ccccc1Oc1ccccc1)c1cccs1` gave MT1-MMP act inh -1, MPTP inh -1, SKN-1 inh 42*, ADAM10 inh 0, ADAM17 inh 1 and GRIN3A LBD mod -1.
COc1ccc(NC(=O)c2cc(-c3cc(C)c(C)cc3O)n[nH]2)c(OC)c1 was read as MT1-MMP act inh 1, MPTP inh 0, SKN-1 inh 0, ADAM10 inh -9, ADAM17 inh -3 and GRIN3A LBD mod 42*.
Screening CC1CCC(NC(=O)c2ccc(NC3=NC4CS(=O)(=O)CC4S3)cc2)CC1 (centres undefined) returned MT1-MMP act inh 1, MPTP inh 1, SKN-1 inh 16, ADAM10 inh 0, ADAM17 inh 1 and GRIN3A LBD mod -1.
Screening N#C/C(=C\c1ccc(OCc2ccccc2)cc1)C(N)=O returned MT1-MMP act inh -4, MPTP inh -2, SKN-1 inh -10, ADAM10 inh 1, ADAM17 inh -3 and GRIN3A LBD mod 12*.
Screening COc1ccc2c(c1O)Cc1ccccc1C2=O returned MT1-MMP act inh 35*, MPTP inh 0, SKN-1 inh 7 and GRIN3A LBD mod -11.
Screening CCOc1ccc(C(=O)CC(=O)C(=O)NCCc2ccc(OC)c(OC)c2)cc1 returned MT1-MMP act inh 3, MPTP inh -27, SKN-1 inh -5, ADAM10 inh -2, ADAM17 inh -3 and GRIN3A LBD mod 25*.
O=C(Nc1ccc(NC(=S)NC(=O)c2cccs2)cc1)c1ccco1 was read as MT1-MMP act inh 4, MPTP inh 1, SKN-1 inh 0, ADAM10 inh 8, ADAM17 inh 1 and GRIN3A LBD mod 13*.
Cc1ccc2nc(-c3ccc(SCC(=O)N4CCc5ccccc54)nc3)[nH]c2c1 was read as MT1-MMP act inh 1, MPTP inh 4, SKN-1 inh -4, ADAM10 inh -20, ADAM17 inh 0 and GRIN3A LBD mod 23*.
`COc1ccc(OCC(=O)NCCc2c[nH]c3ccccc23)cc1` gave MT1-MMP act inh 0, MPTP inh 0, SKN-1 inh -1, ADAM10 inh -5, ADAM17 inh -2 and GRIN3A LBD mod 1.
Screening Cn1c(=Nc2ccc(N3CCOCC3)cc2)ccc2ccccc21 returned MT1-MMP act inh -7, MPTP inh 0, SKN-1 inh 6, ADAM10 inh 5, ADAM17 inh 8 and GRIN3A LBD mod -2.
C=CCOc1c(OC)cc(Cl)cc1C1NC(=O)NC(C)=C1C(C)=O (centres undefined) was read as MT1-MMP act inh -7, MPTP inh 0, SKN-1 inh -3, ADAM10 inh -2, ADAM17 inh -5 and GRIN3A LBD mod 5.
Screening CCOc1ccc(S(=O)(=O)Nc2cccc(OC)c2)cc1 returned MT1-MMP act inh -1, MPTP inh 1, SKN-1 inh 95, ADAM10 inh 5, ADAM17 inh -2 and GRIN3A LBD mod 11*.
